Drawing on ChEMBL document CHEMBL2062523, “Synthesis and evaluation of the quorum sensing inhibitory effect of substituted triazolyldihydrofuranones” (Bioorg Med Chem, 2012), this text covers MIC, inhibition and Activity for seven compounds.

Holding throughout (type): functional
One test relates to Burkholderia cenocepacia. Kind of test: Antibacterial activity against Burkholderia cenocepacia LMG16656 after 20 hrs by broth microdilution assay. The conditions noted are these: LMG16656, 20 h. The gist of the method: (§1)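 EUCAST broth microdilution in triplicate, inoculum about 5 × 10^5 CFU/ml. Incubated 20 h at 37 °C, then OD590 read. Compounds from 100 mM DMSO stocks, diluted in water.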
In general terms: Broth dilution looks for growth in wells or tubes with falling amounts of substance.

Test [1] has as its system Pseudomonas aeruginosa. The experiment in a line: Antagonist activity at Pseudomonas aeruginosa QSIS2 LasR-mediated quorum sensing co-expressing SacB1 assessed as inhibition of 3-oxo-C12-HSL-induced luminescence at 0.25 mM […] by reporter gene assay. (In general: A reporter such as luciferase makes a cellular process visible.)
Test [2] addresses T1, Transcriptional activator protein LuxR (Aliivibrio fischeri) (UniProt P12746).
T1 sequence (whole entry): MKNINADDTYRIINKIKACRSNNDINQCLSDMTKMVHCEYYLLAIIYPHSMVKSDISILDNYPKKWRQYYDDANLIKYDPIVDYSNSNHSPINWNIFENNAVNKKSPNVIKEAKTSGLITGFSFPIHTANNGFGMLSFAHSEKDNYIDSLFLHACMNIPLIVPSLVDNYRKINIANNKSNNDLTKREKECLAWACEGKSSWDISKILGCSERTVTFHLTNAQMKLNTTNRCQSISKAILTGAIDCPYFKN
The experiment in a line: Agonist activity at Vibrio fischeri LuxR-mediated quorum sensing expressed in Escherichia coli JB523 assessed as GFP expression at 0.5 mM after 24 hrs by reporter gene assay. The gist of the method:
(§2)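 E. coli JB523 (pJBA130, luxR-PluxI–GFP) overnight culture diluted to OD590 0.1 in LB with 0.4% NaCl, tetracycline 100 µg/ml final. Compounds 100–1000 µM added without signal; C6-HSL (5 µM) as positive control, water as negative. 24 h at 30 °C; GFP fluorescence ex 485/em 510 nm. Twelve wells per compound, ≥3 repeats.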

In test [3] the target is T1, Transcriptional activator protein LuxR (Aliivibrio fischeri). The experiment in a line: Antagonist activity at Vibrio fischeri LuxR-mediated quorum sensing expressed in Escherichia coli JB523 assessed as inhibition of C6-HSL-induced GFP expression after 24 hrs by reporter gene assay. The gist of the method:
(§3)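 JB523 GFP biosensor in LB/0.4% NaCl at OD590 0.1 with tetracycline 100 µg/ml final; compounds co-added with C6-HSL (5 µM). Plates kept 24 h at 30 °C, then GFP read at 485/510 nm. Each compound tested in twelve wells, assay repeated at least three times.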

Test [4] has the same target. Kind of test: Antagonist activity at Vibrio fischeri LuxR-mediated quorum sensing expressed in Escherichia coli JB523 assessed as inhibition of C6-HSL-induced GFP expression at 1 mM after 24 hrs by reporter gene assay. The gist of the method: as §3
Test [5] shares this target. The experiment in a line: Agonist activity at Vibrio fischeri LuxR-mediated quorum sensing expressed in Escherichia coli JB523 assessed as GFP expression at 1 mM after 24 hrs by reporter gene assay. A digest of the protocol: as §2
A further test relates to Escherichia coli. The experiment in a line: Antibacterial activity against Escherichia coli JB523 after 20 hrs by broth microdilution assay. Conditions: JB523, 20 h. The gist of the method:
as §1

Test [6] concerns the target T1, Transcriptional activator protein LuxR (Aliivibrio fischeri). The experiment in a line: Antagonist activity at Vibrio fischeri LuxR-mediated quorum sensing expressed in Escherichia coli JB523 assessed as inhibition of C6-HSL-induced GFP expression at 0.1 mM after 24 hrs by reporter gene assay. The gist of the method: as §3
Test [7] has the same target. Kind of test: Agonist activity at Vibrio fischeri LuxR-mediated quorum sensing expressed in Escherichia coli JB523 assessed as GFP expression at 0.1 mM after 24 hrs by reporter gene assay. The gist of the method: as §2
In test [8] the test system is Pseudomonas aeruginosa. Kind of test: Agonist activity at Pseudomonas aeruginosa QSIS2 LasR-mediated quorum sensing coexpressing SacB1 assessed as […] by reporter gene assay.
Test [9] has as its system Pseudomonas aeruginosa. The experiment in a line: Antagonist activity at Pseudomonas aeruginosa QSIS2 LasR-mediated quorum sensing co-expressing SacB1 assessed as inhibition of 3-oxo-C12-HSL-induced luminescence at 0.5 mM after 24 hrs by reporter gene assay.
Test [10] concerns Pseudomonas aeruginosa. The experiment in a line: Agonist activity at Pseudomonas aeruginosa QSIS2 LasR-mediated quorum sensing co-expressing SacB1 assessed as luminescence after 24 hrs by reporter gene assay.
Test [11] concerns Pseudomonas aeruginosa. Kind of test: Agonist activity at Pseudomonas aeruginosa QSIS2 LasR-mediated quorum sensing co-expressing SacB1 assessed as luminescence at 0.5 mM after 24 hrs by reporter gene assay.
The test system of test [12] is Pseudomonas aeruginosa. Kind of test: Antibacterial activity against Pseudomonas aeruginosa PAO1 after 20 hrs by broth microdilution assay. Conditions: PAO1, 20 h. A digest of the protocol:
as §1

In test [13] the test system is Pseudomonas aeruginosa. The experiment in a line: Antagonist activity at Pseudomonas aeruginosa QSIS2 LasR-mediated quorum sensing co-expressing SacB1 assessed as inhibition of 3-oxo-C12-HSL-induced luminescence at 0.1 mM after 24 hrs by reporter gene assay.
Test [14] deals with Pseudomonas aeruginosa. The experiment in a line: Antibacterial activity against Pseudomonas aeruginosa QSIS2 after 20 hrs by broth microdilution assay. Conditions: QSIS2, 20 h. The gist of the method: as §1
Test [15] addresses T1, Transcriptional activator protein LuxR (Aliivibrio fischeri). The experiment in a line: Agonist activity at Vibrio fischeri LuxR-mediated quorum sensing expressed in Escherichia coli JB523 assessed as GFP expression at 0.25 mM after 24 hrs by reporter gene assay. The gist of the method: as §2
The target is the same in test [16]. The experiment in a line: Antagonist activity at Vibrio fischeri LuxR expressed in Escherichia coli JB523 assessed as inhibition of C6-HSL-induced GFP expression at 0.5 mM after 24 hrs by reporter gene assay. The gist of the method: as §3
The test system of test [17] is Pseudomonas aeruginosa. Kind of test: Agonist activity at Pseudomonas aeruginosa QSIS2 LasR-mediated quorum sensing co-expressing SacB1 assessed as luminescence at 0.1 mM after 24 hrs by reporter gene assay.
Test [18] relates to Pseudomonas aeruginosa. The experiment in a line: Agonist activity at Pseudomonas aeruginosa QSIS2 LasR-mediated quorum sensing co-expressing SacB1 assessed as luminescence at 0.25 mM after 24 hrs by reporter gene assay.
In test [19] the test system is Pseudomonas aeruginosa. The experiment in a line: Antagonist activity at Pseudomonas aeruginosa QSIS2 LasR-mediated quorum sensing co-expressing SacB1 assessed as inhibition of 3-oxo-C12-HSL-induced luminescence at 1 mM […] by reporter gene assay.

In brackets after ≈: the same amount, converted by molar mass. Activity calls are given as the source filed them. The calls are words filed in the database; no cut-off is given here.

As to `O=C1OCCC1n1cc(-c2ccccc2)nn1` (stereo not drawn), the MIC with Burkholderia cenocepacia stood at 5 mM (≈ 1150 µg/mL); in the test with Escherichia coli, 10 mM (≈ 2290 µg/mL); in the test with Pseudomonas aeruginosa [12], 5 mM (≈ 1150 µg/mL); against Pseudomonas aeruginosa [14] it was 5 mM (≈ 1150 µg/mL). The inhibition entry (with Pseudomonas aeruginosa [1]; in test [6]; in the test with Pseudomonas aeruginosa [9]; with Pseudomonas aeruginosa [13]; in the test on Pseudomonas aeruginosa [19]) was “inactive” throughout. Also, the outcome (in [2]; in test [7]; in test [15]; with Pseudomonas aeruginosa [17]; with Pseudomonas aeruginosa [18]) was inactive. The inhibition entry in [3] was “Dose-dependent effect”; in test [4], 26.9%; in test [16] it was 24.5%. Moreover, the Activity is 12.8% in test [5], 22.2% in the test on Pseudomonas aeruginosa [8], “Dose-dependent effect” in the test on Pseudomonas aeruginosa [10] and 14.4% in the test with Pseudomonas aeruginosa [11].
Turning to `CCCCCCCCCCc1cn(C2CCOC2=O)nn1` (stereo not drawn), the MIC in the test with Burkholderia cenocepacia, against Escherichia coli, with Pseudomonas aeruginosa [12] and in the test with Pseudomonas aeruginosa [14] was 2.5 mM (≈ 734 µg/mL) each time. Moreover, the inhibition with Pseudomonas aeruginosa [1] was 8.1%; in test [3] it was “Dose-dependent effect”; in test [4] it was 31.9%; in test [6] it was 12.4%; in the test with Pseudomonas aeruginosa [9], 15%; in the test with Pseudomonas aeruginosa [13] it was 7%. For the same compound, the figures for the inhibition (in test [16]; with Pseudomonas aeruginosa [19]) were 28% and 21.9%, respectively. Also, the result in [2], in [5], in test [7] and in test [15] was inactive. The Activity in the test with Pseudomonas aeruginosa [8] is 57.2%; in the test with Pseudomonas aeruginosa [10], “Dose-dependent effect”; with Pseudomonas aeruginosa [11] it was 38%; with Pseudomonas aeruginosa [17], 32.1%; in the test on Pseudomonas aeruginosa [18], 31.4%.
In the case of `O=C1OCCC1n1cc(Cc2ccccc2)nn1` (stereo not drawn), the minimum inhibitory concentration (MIC) in the test with Burkholderia cenocepacia, with Escherichia coli, in the test with Pseudomonas aeruginosa [12] and against Pseudomonas aeruginosa [14] was 5 mM (≈ 1220 µg/mL) in each case. Further, the inhibition result with Pseudomonas aeruginosa [1], in the test on Pseudomonas aeruginosa [9] and in the test on Pseudomonas aeruginosa [13] was “inactive” in each case. In addition, the result in test [2], in [5], in test [7] and in test [15] was inactive. Moreover, the inhibition entry is “Dose-dependent effect” in test [3]; 34.4% in [4]; 6.3% in [6]; 29.6% in [16]; 49.9% with Pseudomonas aeruginosa [19]. Moreover, the Activity is 67.5% in the test on Pseudomonas aeruginosa [8]; “Dose-dependent effect” in the test with Pseudomonas aeruginosa [10]; 39.7% in the test with Pseudomonas aeruginosa [11]; 19.1% in the test with Pseudomonas aeruginosa [17]; 31.1% with Pseudomonas aeruginosa [18].
With `CCCCCCCc1cn(C2CCOC2=O)nn1` (stereo not drawn), the minimal inhibitory concentration (MIC) with Burkholderia cenocepacia, with Escherichia coli, with Pseudomonas aeruginosa [12] and in the test with Pseudomonas aeruginosa [14] was 5 mM (≈ 1260 µg/mL) in each case. Besides, the inhibition entry with Pseudomonas aeruginosa [1], with Pseudomonas aeruginosa [9], in the test on Pseudomonas aeruginosa [13] and in the test on Pseudomonas aeruginosa [19] was “inactive” throughout. Also, the Activity in test [2] amounted to 12.2%; in test [5], 17.6%; in test [15], 8%. Also, the inhibition entry in [3] is “Dose-dependent effect”; in test [4], 39%; in test [6], 13.7%; in test [16], 34.6%. Further, the result (in test [7]; in the test with Pseudomonas aeruginosa [8]; with Pseudomonas aeruginosa [11]; with Pseudomonas aeruginosa [17]; in the test on Pseudomonas aeruginosa [18]) was inactive.
Consider `CCCCCc1cn(C2CCOC2=O)nn1` (stereo not drawn), for which the MIC with Burkholderia cenocepacia, in the test on Escherichia coli, with Pseudomonas aeruginosa [12] and in the test with Pseudomonas aeruginosa [14] was 5 mM (≈ 1120 µg/mL) throughout. The inhibition entry in the test on Pseudomonas aeruginosa [1], in the test with Pseudomonas aeruginosa [9], in the test with Pseudomonas aeruginosa [13] and in the test on Pseudomonas aeruginosa [19] was “inactive” in each case. Besides, the values for the Activity in test [2], in [5] and in test [15] were 16.3%, 25.9% and 5.7%, respectively. Moreover, the inhibition result in test [3] was “Dose-dependent effect”; in test [4] it was 35.1%; in test [6], 9%; in [16] it was 27.5%. In addition, the result (in test [7]; in the test with Pseudomonas aeruginosa [8]; in the test on Pseudomonas aeruginosa [11]; with Pseudomonas aeruginosa [17]; in the test with Pseudomonas aeruginosa [18]) was inactive.
For the compound `CCCCCCc1cn(C2CCOC2=O)nn1` (stereo not drawn), the MIC with Burkholderia cenocepacia, with Escherichia coli, in the test with Pseudomonas aeruginosa [12] and against Pseudomonas aeruginosa [14] was 5 mM (≈ 1190 µg/mL) each time. Besides, the inhibition entry in the test on Pseudomonas aeruginosa [1], in the test on Pseudomonas aeruginosa [9], in the test on Pseudomonas aeruginosa [13] and in the test on Pseudomonas aeruginosa [19] was “inactive” each time. Moreover, the Activity came to 17.5% in [2], 32.7% in test [5] and 10% in [15]. Further, the inhibition result is “Dose-dependent effect” in [3], 34.3% in test [4], 11.6% in [6] and 23.2% in [16]. Further, the result (in test [7]; in the test with Pseudomonas aeruginosa [8]; with Pseudomonas aeruginosa [11]; with Pseudomonas aeruginosa [17]; in the test on Pseudomonas aeruginosa [18]) was inactive.
With `CCCCc1cn(C2CCOC2=O)nn1` (stereo not drawn), the MIC in the test on Burkholderia cenocepacia, in the test with Escherichia coli, against Pseudomonas aeruginosa [12] and in the test on Pseudomonas aeruginosa [14] was 5 mM (≈ 1050 µg/mL) in each case. The inhibition result with Pseudomonas aeruginosa [1], with Pseudomonas aeruginosa [9], with Pseudomonas aeruginosa [13] and in the test with Pseudomonas aeruginosa [19] was “inactive” each time. The Activity amounted to 11.6% in [2] and 17.3% in test [5]. Further, the inhibition entry in test [3] is “Dose-dependent effect”; in test [4] it was 27.9%; in [6], 12.7%; in test [16] it was 22.5%. Further, the result (in test [7]; with Pseudomonas aeruginosa [8]; with Pseudomonas aeruginosa [11]; in test [15]; in the test with Pseudomonas aeruginosa [17]; with Pseudomonas aeruginosa [18]) was inactive.

Usually MIC stands for the least concentration at which growth counts as inhibited. Low readings indicate inhibition by little substance, high ones a need for much substance. For orientation: inhibition means the share of the control response that was lost under treatment.
